The source made the active and inactive calls. No cut-off for these calls is given here.

For the first data set, the system named is Escherichia coli B. Put plainly: Competitive inhibition of Escherichia coli B H2-pteroate synthetase assessed as decrease in H2-pteroate formation using [7-14C]-PABA as substrate treated with enzyme for 10 mins prior to substrate challenge for 40 mins by radioassay method. The method, boiled down:
(§1)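 Cell-free extract of E. coli B (400-600 ug protein) was preincubated 10 min at 37 °C with 0.5 umol ATP, 2 umol MgCl2, 0.5 mg ascorbate, 0.1 mmol Tris-HCl pH 8.0 and 20 nmol 2-amino-4-hydroxy-6-hydroxymethyl-7,8-dihydropteridine in 0.45 ml. [7-14C]-PABA was then added and incubation ran 40 min. The reaction was stopped with citric acid phosphate buffer pH 3.8, free PABA was ether-extracted, and aqueous radioactivity was counted.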
Take `CCC(=O)c1ccc(N)cc1`: the Inhibition index came out at 180.
On the same count and under the same terms, then `Nc1ccc(C(=O)CC(C(=O)O)c2ccccc2)cc1` (stereo in doubt; 26), with 40; and `Nc1ccc(C(=O)N[C@H](CCC(=O)O)C(=O)O)cc1`, with 250; and `CCOC(=O)CC(=O)c1ccc(N)cc1`, with 105.
Regarding `CCOC(=O)CCC(=O)c1ccc(N)cc1`, the Inhibition index stood at 460.
The same measure, in the same setting: then `COC(=O)c1ccc(N)cc1`, with 450; and `Nc1ccc(C(=O)CC(C(=O)O)c2ccccc2)cc1` (stereo in doubt; 25), with 480.
Consider `Nc1ccc(C(=O)N[C@@H](CCC(=O)O)C(=O)O)cc1`, for which the Inhibition index came to 76.
`CNC(=O)c1ccc(N)cc1`: the Inhibition index amounted to 120.
Turning to `Nc1ccc(C(=O)NCCCC(=O)O)cc1`, the Inhibition index is 700.
In the case of `Nc1ccc(C(=O)NCCc2ccccc2)cc1`, the Inhibition index was 800.
On the same count and under the same terms, then `NC(=O)c1ccc(N)cc1`, with 53; and `CCOC(=O)c1ccc(N)cc1` [BENZOCAINE], with 600.
`Nc1ccc(C(=O)NCC(=O)O)cc1`: the Inhibition index was determined as 260.
Same read-out and setting: the same measure for `CN(C)C(=O)c1ccc(N)cc1`: 400.
On to `COC(=O)CNC(=O)c1ccc(N)cc1`, for which the Inhibition index is 550.
Regarding `CC(=O)c1ccc(N)cc1`, the Inhibition index was 210.
As to `Nc1ccc(C(=O)CC(C(=O)O)c2ccccc2)cc1` (racemic) [listing 1 of 2 here], the Inhibition index worked out at 74.
`Nc1ccc(C(=O)Nc2ccccc2)cc1`: the Inhibition index is 600.
As to `CCOC(=O)CC[C@H](NC(=O)c1ccc(N)cc1)C(=O)OCC`, the Inhibition index came out at 600.
Take `Nc1ccc(C(=O)CCC(=O)O)cc1`: the Inhibition index was determined as 55.
For `Nc1ccc(C(=O)c2ccccc2)cc1`, the Inhibition index is 800.

Test system in the next data set: not listed separately
Put plainly: Dissociation constant, pKa of the compound. The format is physicochemical.
Usually pKa stands for the pH at which an ionisable group is half protonated. Read a low pKa as a group that gives up its proton readily. `COC(=O)c1ccc(N)cc1` registered a pKa of 2.46.
Regarding `CCOC(=O)c1ccc(N)cc1` [BENZOCAINE], the pKa was 2.5.
In turn, `CC(=O)c1ccc(N)cc1` registered a pKa of 2.5.
Same read-out and setting: the same measure for `Nc1ccc(C(=O)c2ccccc2)cc1`: 2.24; for `Cc1ccc(N)cc1`: 5.1; for `Nc1ccc(CC(=O)O)cc1`: 3.6.

Test system in the next data set: not listed separately
As to the kind of experiment: Competitive inhibition of Escherichia coli B H2-pteroate synthetase assessed as decrease in H2-pteroate formation using [7-14C]-PABA as substrate treated with enzyme for 10 mins prior to substrate challenge for 40 mins by Dixon plot analysis. The method, boiled down: as §1
By Ki is commonly meant the dissociation constant of the complex between target and ligand, obtained from inhibition or displacement. With `Nc1ccc(C(=O)N[C@@H](CCC(=O)O)C(=O)O)cc1`, the Ki worked out at 170 µM.
As to `Nc1ccc(C(=O)CC(C(=O)O)c2ccccc2)cc1` (racemic) [listing 2 of 2 here], the Ki stood at 150 µM.
With `Nc1ccc(C(=O)CCC(=O)O)cc1`, the Ki came out at 130 µM.

A further data set relates to Escherichia coli. As to the kind of experiment: Antibacterial activity against Escherichia coli 273 assessed as growth inhibition at 1 mM after 22 hrs. The format is functional, organism-based. Put shortly:
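PABA-requiring E. coli 273 was grown across a range of PABA concentrations with compound at 1 mM, and growth was read after 22 h of incubation.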
On to `Nc1ccc(C(=O)CC(C(=O)O)c2ccccc2)cc1` (racemic) [listing 1 of 2 here], for which the “growth inhibition (GI)” value is “inactive”.
Regarding `Nc1ccc(C(=O)CCC(=O)O)cc1`, the “growth inhibition (GI)” value was “inactive”.

Source of the values: ChEMBL document CHEMBL3272340, “P-Aminobenzoic acid derivatives as inhibitors of the cell-free H2-pteroate synthesizing system of Escherichia coli” (J Med Chem, 1977).
